Among the data in ChEMBL document CHEMBL1134459 (J Med Chem, 2001) are IC50 values, retold here.

pIC50: −log10 of the molar value.

One assay concerns the target T1, E-selectin (Homo sapiens, UniProt P16581).
T1 sequence (P16581 whole entry): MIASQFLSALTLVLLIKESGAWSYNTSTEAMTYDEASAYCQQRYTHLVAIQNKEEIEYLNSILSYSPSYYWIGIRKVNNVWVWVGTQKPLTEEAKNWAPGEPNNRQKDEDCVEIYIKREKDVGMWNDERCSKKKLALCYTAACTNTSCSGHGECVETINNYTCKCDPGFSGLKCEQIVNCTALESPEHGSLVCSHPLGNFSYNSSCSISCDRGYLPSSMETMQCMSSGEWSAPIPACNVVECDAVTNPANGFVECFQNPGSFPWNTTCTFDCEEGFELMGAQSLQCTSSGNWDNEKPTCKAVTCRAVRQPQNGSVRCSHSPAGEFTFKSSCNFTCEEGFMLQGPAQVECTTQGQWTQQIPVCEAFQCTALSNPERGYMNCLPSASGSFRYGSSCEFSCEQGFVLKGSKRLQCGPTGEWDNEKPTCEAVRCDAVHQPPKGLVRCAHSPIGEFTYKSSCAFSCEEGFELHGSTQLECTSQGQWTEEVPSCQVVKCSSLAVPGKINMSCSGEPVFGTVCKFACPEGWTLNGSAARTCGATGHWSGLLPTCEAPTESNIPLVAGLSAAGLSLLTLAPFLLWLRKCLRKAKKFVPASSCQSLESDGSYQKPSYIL
Description: Inhibition of selectin E in human endothelial cells. The class given is cell-based, Endothelial cell. A digest of the protocol:
(§1)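 Whole-cell ELISA on primary HUVECs plated at 5 × 10^4 cells/mL in EBM/2% FBS with growth supplements. Compound preincubated 24 h at 37 °C, then inducer added (TNFα at 5 ng/mL final, or IL-1β or PMA in its place) for 6 h at 37 °C. Mouse monoclonal anti-E-selectin, anti-ICAM-1 or anti-VCAM-1 was applied overnight at 4 °C, then HRP anti-mouse IgG. Detection with OPD, A490. Triplicate assays.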

Assay [1] has as its target Intercellular adhesion molecule 1 (Homo sapiens, UniProt P05362). Briefly: Inhibition of intercellular adhesion molecule-1 (ICAM1) in human endothelial cells. Format: cell-based, Endothelial cell. A digest of the protocol: as §1

Intercellular adhesion molecule 1, sequence (P05362 whole entry): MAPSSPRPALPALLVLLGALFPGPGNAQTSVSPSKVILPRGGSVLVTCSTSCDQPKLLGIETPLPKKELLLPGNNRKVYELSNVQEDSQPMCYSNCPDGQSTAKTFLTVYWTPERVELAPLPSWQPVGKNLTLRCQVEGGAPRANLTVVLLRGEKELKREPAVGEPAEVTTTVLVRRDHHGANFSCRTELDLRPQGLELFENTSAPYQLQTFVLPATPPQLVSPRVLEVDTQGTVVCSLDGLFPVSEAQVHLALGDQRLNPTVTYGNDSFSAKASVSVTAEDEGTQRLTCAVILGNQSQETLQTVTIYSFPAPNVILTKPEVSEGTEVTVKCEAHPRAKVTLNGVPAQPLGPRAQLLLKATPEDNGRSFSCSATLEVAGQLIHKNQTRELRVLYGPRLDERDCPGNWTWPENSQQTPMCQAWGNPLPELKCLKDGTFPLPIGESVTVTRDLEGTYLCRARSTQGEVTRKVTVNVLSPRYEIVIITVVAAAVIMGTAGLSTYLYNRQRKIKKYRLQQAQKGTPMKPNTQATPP

`CNC(=O)c1cc2c(Oc3ccc(-n4cncn4)cc3)cncc2s1`: the values for the pIC50 (at E-selectin; in assay [1]) were 6.74 and 6.80, respectively.
Regarding `CNC(=O)c1cc2c(Oc3ccc(/C=C/C(=O)NCCc4c[nH]cn4)cc3)cncc2s1`, the pIC50 (in general, the IC50 on a negative log10 scale, so that one unit is a factor of ten) against E-selectin was 6.22; in assay [1], 6.17.
The corresponding values for `CNC(=O)c1cc2c(Oc3ccc(/C=C/C(=O)NCCN(CCO)CCO)cc3)cncc2s1` are 6.17 and 6.22.
For the compound `CNC(=O)c1cc2c(Oc3ccc(-c4ccccc4)cc3)cncc2s1`, the pIC50 was 8.05 against E-selectin and 7.60 in assay [1].
The corresponding values for `CNC(=O)c1cc2c(Oc3ccc(-c4nn[nH]n4)cc3)cncc2s1` are under 6.00 and under 6.00.
Consider `CCOCCOCCOCC(F)(F)c1ccc(Oc2cncc3sc(C(=O)NC)cc23)cc1`, for which the pIC50 against E-selectin was 6.96; in assay [1], 7.59.
As to `NC(=O)c1cc2c(Oc3ccc(C(=O)N(C(=O)NC4CCCCC4)C4CCCCC4)cc3)cncc2s1`, the pIC50 (at E-selectin; in assay [1]) was 6.94 throughout.
With `NC(=O)c1cc2c(Oc3ccc(Cl)cc3Br)cncc2s1`, the pIC50 against E-selectin was 6.96; in assay [1], 6.52.
The corresponding values for `Cc1cc(Cl)ccc1Oc1cncc2sc(C(N)=O)cc12` are 6.43 and 6.24.
`CNC(=O)c1cc2c(Oc3ccc(/C=C/C(=O)NCC(O)CO)cc3)cncc2s1` (stereo unspecified): the pIC50 against E-selectin was 6.08; in assay [1] it was 6.24.
As to `CCOC(=O)c1cccc(Oc2cncc3sc(C(N)=O)cc23)c1`, the negative-log IC50 (pIC50) was 6.20 at E-selectin and 6.17 in assay [1].
For the compound `CNC(=O)c1cc2c(Oc3ccc(N4CCOCC4)cc3)cncc2s1`, the figures for the pIC50 (against E-selectin; in assay [1]) were 7.46 and 7.10, respectively.
`NC(=O)c1cc2c(Oc3ccc(Cl)c(F)c3)cncc2s1`: the pIC50 against E-selectin was 8.10; in assay [1], 8.00.
As to `CNC(=O)c1cc2c(Oc3ccc(-c4noc(C(F)(F)F)n4)cc3)cncc2s1`, the pIC50 at E-selectin is 7.55; in assay [1] it was 7.66.
The corresponding values for `CNC(=O)c1cc2c(Oc3ccc(C(=O)NCCN4CCOCC4)cc3)cncc2s1` are 6.11 and 6.14.
The corresponding values for `NC(=O)c1cc2c(Oc3ccc(N)cc3)cncc2s1` are 7.46 and 7.38.
The corresponding values for `NC(=O)c1cc2c(Oc3ccc(COC4CCCCO4)cc3)cncc2s1` (stereo unspecified) are 8.70 and 8.85.
Take `CNC(=O)c1cc2c(Oc3ccc(/C=C/C(=O)NCCN4CCOCC4)cc3)cncc2s1`: the results for the pIC50 (against E-selectin; in assay [1]) were 7.37 and 7.28, respectively.
As to `CNC(=O)c1cc2c(Oc3ccc(-c4cccs4)cc3)cncc2s1`, the figures for the pIC50 (on E-selectin; in assay [1]) were 8.30 and 8.22, respectively.
The corresponding values for `COCCOCc1ccc(Oc2cncc3sc(C(N)=O)cc23)cc1` are 8.30 and 8.22.
The corresponding values for `NC(=O)c1cc2c(Oc3ccc(/C=C/C(=O)NCCN(CCO)CCO)cc3)cncc2s1` are 6.19 and 6.09.
The corresponding values for `NC(=O)c1cc2c(Oc3ccc(/C=C/C(=O)NCCN4CCOCC4)cc3)cncc2s1` are 7.47 and 7.49.
Regarding `NC(=O)c1cc2c(Oc3ccc(/C=C/C(=O)NCC(O)CO)cc3)cncc2s1` (stereo unspecified), the pIC50 against E-selectin was under 6.15; in assay [1], 6.10.
The corresponding values for `NC(=O)c1cc2c(Oc3cccc(Br)c3)cncc2s1` are 7.10 and 6.96.
In the case of `NC(=O)c1cc2c(Oc3cccc(C(F)(F)F)c3)cncc2s1`, the pIC50 was 6.06 at E-selectin and 6.12 in assay [1].
Turning to `NC(=O)c1cc2c(Oc3ccc(C(=O)NCCN4CCOCC4)cc3)cncc2s1`, the pIC50 (against E-selectin; in assay [1]) was under 6.00 in each case.
As to `NC(=O)c1cc2c(Oc3ccc(I)cc3)cncc2s1`, the pIC50 against E-selectin was 8.22; in assay [1], 8.40.
The corresponding values for `CNC(=O)c1cc2c(Oc3ccc(-c4cncn4C)cc3)cncc2s1` are 6.82 and 6.44.
